The source of these data is ChEMBL document CHEMBL4402517, “Rational modification of Mannich base-type derivatives as novel antichagasic compounds: Synthesis, in vitro and in vivo evaluation” (Bioorg Med Chem, 2019).

The nature of series [1]: Mutagenecity against Salmonella typhimurium TA97a assessed as number of colonies at 7.4 ug/plate in absence of Sprague-Dawley rat S9 with metabolic activation measured after 48 hrs by Ames test ( Rvb = 37 +/- 6.5). The format is toxicity. As to conditions: salmonella enterica subsp. enterica serovar typhimurium, s9, 48 h.
Series [2] in a line: Mutagenecity against Salmonella typhimurium TA97a assessed as number of colonies at 7.4 ug/plate in presence of Sprague-Dawley rat S9 with metabolic activation measured after 48 hrs by Ames test (reference value: 55 +/- 7.1). The settings on record: salmonella enterica subsp. enterica serovar typhimurium, s9, 48 h. The format is toxicity, subcellular. (In general: The Ames test uses bacterial strains that need an amino acid and regain growth without it when mutated back.)

Series [3] in a line: Mutagenecity against Salmonella typhimurium TA1535 assessed as number of colonies at 66.7 ug/plate in presence of Sprague-Dawley rat S9 measured after 48 hrs by Ames test (reference value: 5 +/- 3.6). The format is toxicity, subcellular. The settings on record: salmonella enterica subsp. enterica serovar typhimurium, s9, 48 h.
Series [4] is described as follows: Mutagenecity against Salmonella typhimurium TA 102 assessed as number of colonies at 200 ug/plate in presence of Sprague-Dawley rat S9 with metabolic activation measured after 48 hrs by Ames test (reference value: 72 +/- 1). As to conditions: salmonella enterica subsp. enterica serovar typhimurium, s9, 48 h. Format: toxicity, subcellular.
Series [5] in a line: Mutagenecity against Salmonella typhimurium TA97a assessed as number of colonies at 200 ug/plate in absence of Sprague-Dawley rat S9 […] measured after 48 hrs by Ames test ( Rvb = 37 +/- 6.5). The format is toxicity. The settings on record: salmonella enterica subsp. enterica serovar typhimurium, s9, 48 h.
Series [6] in a line: Mutagenecity against Salmonella typhimurium TA97a assessed as number of colonies at 66.7 ug/plate in presence of Sprague-Dawley rat S9 with metabolic activation measured after 48 hrs by Ames test (reference value: 55 +/- 7.1). The settings on record: salmonella enterica subsp. enterica serovar typhimurium, s9, 48 h. The format is toxicity, subcellular.
The subject of series [7] is Trypanosoma cruzi. The series can be described thus: Antitrypanosomal activity against Trypanosoma cruzi MHOM/Pe/2011/Arequipa;DTU 5 bloodstream trypomastigote infected in BALB/c mouse assessed as reduction in parasitemia […] at 20 mg/kg/day, po administered for 5 consecutive days starting from day 8 post infection measured every 2 to 3 days starting from day 7 post infection by Neubauer chamber relative to untreated control. The format is functional. Details: scale not given: the % may be the effect or the level left. In a few lines:
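Female BALB/c mice (three per group) were infected i.p. with 5 × 10^5 Arequipa bloodstream trypomastigotes, with parasitemia confirmed on day 7 pi. Oral dosing was 20 mg/kg/day on days 8–12 pi in 5% DMSO/0.5% HPMC; controls received vehicle. Bloodstream trypomastigotes were counted through the acute phase until day 48 pi.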

A short description of series [8]: Mutagenecity against Salmonella typhimurium TA98 assessed as number of colonies at 22.2 ug/plate in presence of Sprague-Dawley rat S9 measured after 48 hrs by Ames test (reference value: 4 +/- 2). The format is toxicity, subcellular. As to conditions: salmonella enterica subsp. enterica serovar typhimurium, s9, 48 h.
Series [9] in a line: Mutagenecity against Salmonella typhimurium TA97a assessed as number of colonies at 200 ug/plate in presence of Sprague-Dawley rat S9 with metabolic activation measured after 48 hrs by Ames test (reference value: 55 +/- 7.1). The settings on record: salmonella enterica subsp. enterica serovar typhimurium, s9, 48 h. Format: toxicity, subcellular.
Series [10] can be described thus: Toxicity in BALB/c mouse infected with Trypanosoma cruzi MHOM/Pe/2011/Arequipa;DTU 5 bloodstream trypomastigote assessed as change in serum alkaline phosphatase level in chronic phase at 20 mg/kg/day, po administered for 5 consecutive days starting from day 70 post infection measured on day 100 post infection relative to control. The format is organism-based. The settings on record: in vivo.

Series [11] in a line: Mutagenecity against Salmonella typhimurium TA1535 assessed as number of colonies at 7.4 ug/plate in absence of Sprague-Dawley rat S9 measured after 48 hrs by Ames test (reference value: 13.3 +/- 2.5). Format: toxicity. The settings on record: salmonella enterica subsp. enterica serovar typhimurium, s9, 48 h.
Series [12] in a line: Toxicity in BALB/c mouse infected with Trypanosoma cruzi MHOM/Pe/2011/Arequipa;DTU 5 bloodstream trypomastigote assessed as change in serum aspartate aminotransferase level in acute phase at 20 mg/kg/day, po administered for 5 consecutive days starting from day 8 post infection and measured at day 14 post infection by biochemical analysis relative to control. As to conditions: in vivo. Format: organism-based.

A short description of series [13]: Toxicity in BALB/c mouse infected with Trypanosoma cruzi MHOM/Pe/2011/Arequipa;DTU 5 bloodstream trypomastigote assessed as change in serum alkaline phosphatase level in acute phase at 20 mg/kg/day, po administered for 5 consecutive days starting from day 8 post infection and measured at day 14 post infection by biochemical analysis relative to control. Format: organism-based. The settings on record: in vivo.

Series [14] can be described thus: Toxicity in BALB/c mouse infected with Trypanosoma cruzi MHOM/Pe/2011/Arequipa;DTU 5 bloodstream trypomastigote assessed as change in serum creatine kinase muscle to brain ratio level in acute phase at 20 mg/kg/day, po administered for 5 consecutive days starting from day 8 post infection and measured on day 100 post infection by biochemical analysis relative to control. The format is organism-based. The settings on record: in vivo.

Series [15] is described as follows: Toxicity in BALB/c mouse infected with Trypanosoma cruzi MHOM/Pe/2011/Arequipa;DTU 5 bloodstream trypomastigote assessed as increase in serum lactate dehydrogenase level in acute phase at 20 mg/kg/day, po administered for 5 consecutive days starting from day 8 post infection and measured on day 100 post infection by biochemical analysis relative to control. As to conditions: in vivo. Format: organism-based.

`O=C(CCN1CCN(c2ccc(Cl)cc2)CC1)c1ccc(O)cc1`: the Activity in series [1] is on record as 34.4; in series [2], 44.3; in [3], 3.3; in series [4], 78; in series [5], 32.3; in [6], 44. For the same compound, the Activity in series [7] is 70%; in [8], 4; in series [9] it was 41; in series [10], above 10%; in series [11], 2.3.

For the compound `O=C(CCN1CCN(c2ccc(C(F)(F)F)cc2)CC1)c1ccc(O)cc1`, in series [12], the Activity is above 10%.

Take `O=C(Cn1ccnc1[N+](=O)[O-])NCc1ccccc1` [BENZNIDAZOLE]: the Activity is reported as above 10% in series [13], above 10% in series [14] and “<= 10%” in [15].
